Shown are actives, neighbours in structure and some others; about 5.9% of the full set was active somewhere.
Tcruzi prolif = inhibitors of T. cruzi proliferation. hit rate 5.9% among 77,000. inhibition, % at 8.34 µM. T. cruzi beta-gal in NIH3T3, GalScreen luminescence, 90 h;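 active = mean inhibition above about 93%, with at least 55% of replicates each passing it, limit read from the data, passing the limit was not always enough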
Pf Dd2 growth = P. falciparum Dd2 growth inhibition; SYBR Green, 72 h; active compounds read low; activity change, % at 10 µM; hit rate 2.3% among 94,000; in the data active = activity change below about -80%
IDH1 R132H inh = inhibitors of human IDH1 R132H | O75874 | IDH1 R132H reductase, diaphorase/resazurin fluorescence, 60 min | inhibition, % at 10 µM | hit rate 0.18% among 70,000 | AID 624101; in the data active = inhibition above about 34%;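 also: 0% = DMSO and 100% = no enzyme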
Target sequence (O75874 whole entry R132H): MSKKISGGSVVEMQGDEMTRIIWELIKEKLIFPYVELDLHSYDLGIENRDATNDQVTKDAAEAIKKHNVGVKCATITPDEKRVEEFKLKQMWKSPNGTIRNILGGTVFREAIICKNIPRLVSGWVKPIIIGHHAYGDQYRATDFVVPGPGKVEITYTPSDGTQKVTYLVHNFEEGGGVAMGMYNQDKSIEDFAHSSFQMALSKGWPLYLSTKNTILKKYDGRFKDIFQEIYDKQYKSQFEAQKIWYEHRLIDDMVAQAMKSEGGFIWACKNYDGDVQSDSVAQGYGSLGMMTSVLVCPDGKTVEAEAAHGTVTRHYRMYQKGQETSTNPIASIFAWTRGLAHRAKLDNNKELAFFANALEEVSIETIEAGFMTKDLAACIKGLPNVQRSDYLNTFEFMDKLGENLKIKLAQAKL
KDM4C inh = blocks human GASC-1 (KDM4C) demethylase activity; inhibition, % at 12.5 µM; hit rate 0.15% among 96,000; Q9H3R0; GST-KDM4C 2-372, H3K9me3 peptide, LANCE TR-FRET;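 active = mean replicate inhibition above about 25%, with at least 55% of replicates also reaching it, limit read from the data, passing the limit was not always enough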
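System: N-terminal GST-fused human GASC-1 (KDM4C) fragment, residues 2-372 / Amount: 10 nM GST-KDM4C in enzyme reaction / Also added: H3K9me3 peptide with Fe(II)/2OG / Times: 30 min demethylation and 1 h detection at room temperature / Signal: LANCE TR-FRET / Read-out basis: Fall in 671/618 emission ratio as inhibition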
* marks the source's active call; other numbers are inactive results; ! = not confirmed by another sample.

Screening C[C@@H]1CN([C@H](C)CO)C(=O)c2cc(NC(=O)CCCN(C)C)ccc2O[C@@H](C)CCCCO[C@@H]1CN(C)Cc1ccc(C(F)(F)F)cc1 returned Tcruzi prolif 48.8, Pf Dd2 growth -86.7*, IDH1 R132H inh 4.9 and KDM4C inh -1.2.
`O=S(=O)(c1ccccc1F)N1CC[C@H]2[C@H](CO)Nc3ccc(-c4ccc(F)cc4)cc3[C@H]21` gave Tcruzi prolif 90.1, Pf Dd2 growth 3.5 and KDM4C inh 1.4.
For COc1cc(CN2C[C@@H]3N[C@H](C2)C3c2ccc(/C=C/c3ccccc3)cc2)cc(OC)c1 (some centres not stated) the results were Pf Dd2 growth -88.3*! and KDM4C inh -0.3.
Screening C[C@@H]1CCCCO[C@@H](CN(C)S(=O)(=O)c2ccc(Cl)cc2)[C@@H](C)CN([C@H](C)CO)C(=O)c2cc(NC(=O)Nc3ccccc3)ccc2O1 returned Tcruzi prolif -6.8, Pf Dd2 growth -84.3*, IDH1 R132H inh 0.8 and KDM4C inh -1.5.
`C[C@H](CO)N1C[C@H](C)[C@@H](CN(C)C(=O)Nc2ccc(C(F)(F)F)cc2)OCCCC[C@H](C)Oc2ccc(NC(=O)Nc3ccc4c(c3)OCO4)cc2C1=O` gave Tcruzi prolif 118.6*, Pf Dd2 growth -37.6 and KDM4C inh -3.8.
`C[C@@H]1CN([C@@H](C)CO)C(=O)c2c(c3ccccc3n2C)-c2ccccc2CO[C@H]1CN(C)Cc1ccc(Cl)c(Cl)c1` gave Pf Dd2 growth -91.1* and KDM4C inh -2.6.
For C[C@H](CO)N1C[C@H](C)[C@H](CN(C)C(=O)C2CCCCC2)OCCCC[C@H](C)Oc2ccc(NC(=O)Nc3ccccc3)cc2C1=O the results were Tcruzi prolif 90.9 and Pf Dd2 growth -1.5.
`O=C1CN(S(=O)(=O)c2ccccc2)C[C@@H]2[C@H](c3ccc(C#CCc4ccccc4)cc3)[C@@H](CO)N12` gave Pf Dd2 growth -84.2* and KDM4C inh 1.6.
`COc1ccccc1S(=O)(=O)N(C)C[C@@H]1OCc2ccccc2-c2c(n(C)c3ccccc23)C(=O)N([C@H](C)CO)C[C@@H]1C` gave Tcruzi prolif 81.9, Pf Dd2 growth -93.9* and KDM4C inh -1.4.
`COc1ccc2c3c([nH]c2c1)[C@@H](CO)N(C(=O)Nc1ccc(F)cc1)CC31CN(Cc2ccccc2OC)C1` gave Pf Dd2 growth -92.1* and KDM4C inh -2.7.
C[C@H](CO)N1C[C@H](C)[C@H](CN(C)S(=O)(=O)c2ccc(F)cc2)OCc2ccccc2-c2c(n(C)c3ccccc23)C1=O was read as Tcruzi prolif 83.9, Pf Dd2 growth -87.4*, IDH1 R132H inh -2.4 and KDM4C inh -1.0.
C[C@H]1CN([C@@H](C)CO)C(=O)CCCn2nncc2CO[C@@H]1CN(C)Cc1ccc(C(=O)O)cc1 was read as IDH1 R132H inh 3.2 and KDM4C inh 3.4.
CCCC#Cc1ccc([C@H]2[C@@H](CO)N3CCCCN(S(=O)(=O)Cc4ccccc4)C[C@@H]23)cc1 was read as Tcruzi prolif 82.5, Pf Dd2 growth -23.2 and KDM4C inh -0.3.
Screening C[C@@H]1CN([C@@H](C)CO)C(=O)c2cccc(NC(=O)Nc3ccccc3)c2O[C@@H]1CN(C)C(=O)Nc1ccc2c(c1)OCO2 returned Tcruzi prolif -3.2, Pf Dd2 growth -85.1*, IDH1 R132H inh -0.8 and KDM4C inh 0.4.
For C/C=C/c1ccc2c(c1)O[C@@H](CN(C)Cc1ccccc1F)[C@@H](C)CN([C@@H](C)CO)S2(=O)=O the results were Tcruzi prolif 7.6, Pf Dd2 growth 28.0, IDH1 R132H inh -2.1 and KDM4C inh -0.4.
For N#CCCn1cc(CO)c(-c2ccc(Cl)cc2)n1 the results were IDH1 R132H inh -0.6.
C[C@@H]1CN([C@@H](C)CO)C(=O)c2cc(NC(=O)Nc3ccccc3)ccc2O[C@@H](C)CCCCO[C@@H]1CN(C)Cc1ccc(C(F)(F)F)cc1 was read as Tcruzi prolif 83.3, Pf Dd2 growth -82.2*, IDH1 R132H inh 0.1 and KDM4C inh 1.3.
`C[C@H](CO)N1C[C@H](C)[C@H](CN(C)Cc2ccc(C(F)(F)F)cc2)OCc2ccccc2-c2c(n(C)c3ccccc23)C1=O` gave Pf Dd2 growth -82.9* and KDM4C inh -1.8.
C[C@H](CO)N1C[C@H](C)[C@@H](CN(C)C(=O)Nc2cccc(C(F)(F)F)c2)OCc2ccccc2-c2c(n(C)c3ccccc23)C1=O was read as Pf Dd2 growth -85.5* and KDM4C inh -2.4.
For Fc1ccccc1-c1n[nH]c(=S)n1CCCN1CCOCC1 the results were IDH1 R132H inh -0.1.
For Cc1ccccc1-c1ccc(C2[C@@H]3CN(Cc4cccnc4)C[C@H]2N3)cc1 (some centres not stated) the results were Pf Dd2 growth -90.3*! and KDM4C inh 0.0.
`CC(C)(C)c1ccc(-c2nnc(SCc3cccc(C(N)=O)c3)n2-c2ccc3c(c2)OCO3)cc1` gave IDH1 R132H inh -0.4.
`COc1ccc(C#Cc2cnc3c(c2)C(=O)N([C@@H](C)CO)C[C@H](C)[C@@H](CN(C)C)O3)cc1` gave Tcruzi prolif 49.2, Pf Dd2 growth -42.4, IDH1 R132H inh 0.2 and KDM4C inh 4.0.
For C[C@@H]1CN([C@@H](C)CO)C(=O)c2cccc(NC(=O)Nc3ccc(C(F)(F)F)cc3)c2O[C@@H]1CN(C)Cc1ccc(C(=O)Nc2ccccc2N)cc1 the results were Pf Dd2 growth -91.4* and KDM4C inh -0.4.
C[C@@H]1CCCCO[C@@H](CN(C)C(=O)Nc2ccc(F)cc2)[C@@H](C)CN([C@@H](C)CO)C(=O)c2cc(NC(=O)C3CCCCC3)ccc2O1 was read as Tcruzi prolif 71.7, Pf Dd2 growth -85.8* and KDM4C inh 0.9.
Screening CCCC#Cc1ccc2c(c1)O[C@H](CN(C)C(=O)c1ccncc1)[C@H](C)CN([C@@H](C)CO)S2(=O)=O returned Tcruzi prolif 84.3, Pf Dd2 growth -14.4, IDH1 R132H inh 0.2 and KDM4C inh 2.6.
`COc1ccc(-c2ccc([C@@H]3[C@@H](CO)N4CCCCN(C(=O)c5ccc(F)cc5)C[C@@H]34)cc2)cc1` gave Tcruzi prolif 67.0, Pf Dd2 growth 21.7 and KDM4C inh 0.9.
For COc1ccc(S(=O)(=O)N2CC3(CN(C(=O)CN(C)C)[C@H](CO)c4c3c3ccc(OC)cc3n4C)C2)cc1 the results were Pf Dd2 growth -84.1* and KDM4C inh -0.5.
For COc1ccccc1-c1ccc2c(c1)O[C@H](CN(C)C)[C@H](C)CN([C@@H](C)CO)S2(=O)=O the results were Tcruzi prolif 74.9, Pf Dd2 growth -2.3, IDH1 R132H inh -0.1 and KDM4C inh 1.5.
`COc1cc(NC(=O)CCn2cnc3ccccc3c2=O)c(OC)cc1Cl` gave IDH1 R132H inh 0.2.
`CC(=O)c1cccc(NC(=O)CNS(=O)(=O)c2ccc(Cl)cc2)c1` gave IDH1 R132H inh -0.1.
CC(=O)c1cccc(NC(=O)CSc2ncnc3sc(C)c(C)c23)c1 was read as IDH1 R132H inh 0.5.
For Cc1nnc(N2C(=O)C(=O)C(C(=O)c3ccco3)C2c2cccc(Oc3ccccc3)c2)s1 (configuration not stated) the results were IDH1 R132H inh 0.8.

Bioassay records from PubChem.
